Data published in ChEMBL document CHEMBL3414436, “Strong antibacterial properties of anion transporters: a result of depolarization and weakening of the bacterial membrane” (J Med Chem, 2015).
Calls of active or inactive are those of the source. The calls are words filed in the database; no cut-off is given here.

Columns and labels:
Escherichia coli [1] = experiment: Antibacterial activity against wild type Escherichia coli DH5alpha measured for 24 hrs; format: functional, DH5[alpha]
How it was run: (§1)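 Broth microdilution in LB at 37°C. Overnight precultures regrown to OD600 0.5, then diluted to OD600 0.1. Compound added in DMSO, final DMSO max 2.5% (v/v). Plates stirred; OD600 read at 0, 4, 8 and 24 h. MIC taken as lowest concentration with no detectable growth. Triplicates from independent cultures.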

Bacillus thuringiensis = experiment: Antibacterial activity against Bacillus thuringiensis HD73 measured for 24 hrs; format: functional
How it was run: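 Broth microdilution in LB. Overnight 37 °C preculture, regrown to OD600 0.5, diluted to OD600 0.1. Wells hold culture plus compound in DMSO (DMSO max 2.5% v/v final). Incubated at 37 °C with stirring, OD600 read at 0, 4, 8 and 24 h. MIC is the lowest concentration with no detectable growth. Triplicates from independent cultures.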

[2] = Binding affinity to egg yolk phosphotidylcholine liposomes assessed as induction of chloride ion efflux after 250 secs by fluorimetric analysis relative to lipid
How it was run: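 EYPC LUVs (100 nm extruded) loaded with 2 mM lucigenin, 100 mM NaCl and 10 mM sodium phosphate pH 6.4. Liposomes are suspended in NaNO3 buffer at 37 °C. Transporter in MeOH, at various concentrations, is added at 50 s and Triton X-100 lysis at 300 s. Chloride efflux is read as lucigenin fluorescence (ex 372, em 503 nm). Traces are averaged over triplicates.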

Escherichia coli [3] = experiment: Antibacterial activity against Escherichia coli SK037 expressing TolC mutant measured for 24 hrs; format: functional; how it was run: as §1
[4] = Induction of nitrate anions efflux in chloroform phase at 1 mM by fluorescence-based U-tube method; format: physicochemical; details: 1000 µM
How it was run: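 U-tube: 10 mL chloroform containing 1 mM ionophore separates 5 mL of 0.1 mM aqueous lucigenin (donor arm) from 5 mL water (receiving arm). Lucigenin fluorescence in the receiving phase is monitored at ex 372 and em 503 nm. Neat chloroform serves as control.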

Escherichia coli [5] = experiment: Ratio of MIC for wild type Escherichia coli DH5alpha to MIC for Escherichia coli SK037 expressing TolC mutant; format: functional
Escherichia coli [6] = experiment: Induction of membrane permeabilization in Escherichia coli SK037 expressing TolC mutant at 40 times MIC after 2 hrs by diSC25 dye-based fluorescence assay; format: functional, organism-based
How it was run: (§2)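 E. coli SK037 grown overnight in LB at 37°C, washed in 5 mM HEPES pH 7.3 with 20 mM glucose and diluted to A600 0.15. diSC25 (1 µM final) equilibrated 1 h at 37°C to a stable baseline. Compound in DMSO added to 0.4 mM or 1 mM final. Fluorescence ex 600/em 660 nm followed ~2 h with stirring at 37°C.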

[7] = Hemolytic activity in human RBC at 25 uM after 1 hr relative to control; format: ADME, cell-based, Erythrocyte; details: red blood cells (RBC), read-out: Activity
How it was run: (§3)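 Human type O erythrocytes are washed in PBS and used at 2% v/v. Two-fold serial dilutions in DMSO are added, then incubated for 1 or 24 h at 37 °C with gentle shaking. After centrifugation at 2000g, hemoglobin release is read as supernatant A405. It is normalized to PBS (0%) and 0.5% Triton X-100 (100%). Mean of three experiments.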

[8] = Hemolytic activity in human RBC at 25 uM after 24 hrs relative to control; format: cell-based, Erythrocyte; details: red blood cells (RBC), read-out: Activity; how it was run: as §3
Escherichia coli [9] = experiment: Induction of membrane depolarization in Escherichia coli SK037 expressing TolC mutant at 40 times MIC after 2 hrs by diSC25 dye-based fluorescence assay; format: functional, organism-based; how it was run: as §2
Lipid bilayer = experiment: Binding affinity to DPPC liposomes assessed as induction of chloride ion efflux at 35 to 45 degC after 250 secs by fluorimetric analysis; details: Microsome
How it was run: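 Lucigenin-loaded (2 mM) DPPC LUVs (100 nm extruded) containing 100 mM NaCl and 10 mM sodium phosphate pH 6.4, external dye removed by gel filtration. Vesicles diluted into 2.5 mL stirred phosphate buffer at 35, 40 or 45°C. Transporter in MeOH added at t = 50 s to 10 mol% relative to lipid; Triton X-100 lysis at 300 s. Fluorescence ex 372/em 503 nm. Average of three runs.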

Escherichia coli [10] = experiment: Antibacterial activity against Escherichia coli SK037 expressing TolC mutant assessed as change in cell morphology and membrane damage after 12 to 24 hrs by field emission scanning electron microscopic analysis; format: functional, organism-based
How it was run: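 E. coli SK037 grown in LB, washed three times, resuspended in 10 mM PBS pH 7.4 and diluted to A600 1.20 (9 x 10^8 CFU/mL). Cells exposed to 0.04 mM or 0.08 mM compound (added in DMSO) on poly-lysine-coated glass slides at 37°C for 12 h or 24 h. Fixed with 2.5% glutaraldehyde, stained with 1% OsO4, ethanol-dehydrated, critical-point dried, carbon-coated, imaged by field emission SEM.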

[11] = Escherichia coli, SK037, 24 h, read-out: MIC
[12] = Escherichia coli, DH5[alpha], 24 h, read-out: MIC
[13] = Bacillus thuringiensis, HD73, 24 h, read-out: MIC

Compound	EC50 [2]	MIC (Escherichia coli [3]; [11])	Ratio (Escherichia coli [5])	MIC (Escherichia coli [1]; [12])	MIC (Bacillus thuringiensis; [13])	further results
C(#Cc1ccc(C[n+]2cn(Cc3cccc(Cn4c[n+](Cc5ccc(C#Cc6ccccc6)cc5)c5ccccc54)n3)c3ccccc32)cc1)c1ccccc1.[Br-].[Br-]	14 mol%	10 µM	10	–	–	MIC (Escherichia coli [1]): 100 µM; MIC (Bacillus thuringiensis): 10 µM; Activity [4]: Not Active
C(#Cc1ccc(Cn2c[n+](Cc3ccc(C#Cc4ccccc4)cc3)c3ccccc32)cc1)c1ccccc1.O=S(=O)([N-]S(=O)(=O)C(F)(F)F)C(F)(F)F [listing 1 of 2 here]	–	–	–	–	–	Activity (Escherichia coli [6]): Active
C(#Cc1ccc(C[n+]2cn(Cc3cccc(Cn4c[n+](Cc5ccc(C#Cc6ccccc6)cc5)c5ccccc54)n3)c3ccccc32)cc1)c1ccccc1.O=S(=O)([O-])C(F)(F)F.O=S(=O)([O-])C(F)(F)F	0.46 mol%	–	2.5	–	–	MIC (Escherichia coli [1]): 25 µM; MIC (Bacillus thuringiensis): 2 µM; MIC (Escherichia coli [3]): 10 µM; hemolysis at 1 h, 25 µM [7]: < 10%; Activity [4]: Active; hemolysis at 24 h, 25 µM [8]: 10%
C(#Cc1ccc(C[n+]2cn(Cc3cccc(Cn4c[n+](Cc5ccc(C#Cc6ccccc6)cc5)c5ccccc54)n3)c3ccccc32)cc1)c1ccccc1	–	–	–	–	–	Activity (Escherichia coli [9]): Active; Activity (Lipid bilayer): Active; Activity (Escherichia coli [10]): Dose-dependent effect; Activity (Escherichia coli [6]): Active
C(#Cc1ccc(C[n+]2cn(Cc3cccc(Cn4c[n+](Cc5ccc(C#Cc6ccccc6)cc5)c5ccccc54)n3)c3ccccc32)cc1)c1ccccc1.O=S(=O)([N-]S(=O)(=O)C(F)(F)F)C(F)(F)F.O=S(=O)([N-]S(=O)(=O)C(F)(F)F)C(F)(F)F [listing 1 of 2 here]	–	–	–	–	–	Activity (Escherichia coli [9]): Active; Activity (Lipid bilayer): Active; Activity (Escherichia coli [6]): Active
C(#Cc1ccc(C[n+]2cn(-c3cccc(-n4c[n+](Cc5ccc(C#Cc6ccccc6)cc5)c5ccccc54)n3)c3ccccc32)cc1)c1ccccc1.[Br-].[Br-]	24 mol%	> 100 µM	–	> 100 µM	10 µM	–
C(#Cc1ccc(C[n+]2cn(-c3cccc(-n4c[n+](Cc5ccc(C#Cc6ccccc6)cc5)c5ccccc54)n3)c3ccccc32)cc1)c1ccccc1.O=S(=O)([O-])C(F)(F)F.O=S(=O)([O-])C(F)(F)F	12 mol%	–	–	–	–	MIC (Escherichia coli [1]): >100 µM; MIC (Bacillus thuringiensis): 10 µM
C(#Cc1ccc(C[n+]2cn(-c3cccc(-n4c[n+](Cc5ccc(C#Cc6ccccc6)cc5)c5ccccc54)n3)c3ccccc32)cc1)c1ccccc1.O=S(=O)([N-]S(=O)(=O)C(F)(F)F)C(F)(F)F.O=S(=O)([N-]S(=O)(=O)C(F)(F)F)C(F)(F)F	6.9 mol%	> 100 µM	–	> 100 µM	10 µM	–
C(#Cc1ccc(C[n+]2cn(Cc3cccc(Cn4c[n+](Cc5ccc(C#Cc6ccccc6)cc5)c5ccccc54)n3)c3ccccc32)cc1)c1ccccc1.O=S(=O)([N-]S(=O)(=O)C(F)(F)F)C(F)(F)F.O=S(=O)([N-]S(=O)(=O)C(F)(F)F)C(F)(F)F [listing 2 of 2 here]	5.6 mol%	10 µM	2.5	50 µM	10 µM	Activity [4]: Not Active
C(#Cc1ccc(Cn2c[n+](Cc3ccc(C#Cc4ccccc4)cc3)c3ccccc32)cc1)c1ccccc1.[Br-]	14.8 mol%	> 100 µM	–	> 100 µM	10 µM	–
C(#Cc1ccc(Cn2c[n+](Cc3ccc(C#Cc4ccccc4)cc3)c3ccccc32)cc1)c1ccccc1.O=S(=O)([N-]S(=O)(=O)C(F)(F)F)C(F)(F)F [listing 2 of 2 here]	5.8 mol%	25 µM	2.5	> 100 µM	10 µM	–
